Results from ChEMBL document CHEMBL1125894, “Dual-action cephalosporins: cephalosporin 3'-quaternary ammonium quinolones” (1991).
≈ marks a conversion by molar mass, not a printed value. Where “and” joins values, the source holds several entries; their conditions need not be identical. Equal entries are not always repeated.

Tests used:
Enterobacter cloacae [1] = assay: In vitro antibacterial activity against Enterobacter cloacae P99; assay type: functional
In short: (§1)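 Serial 2-fold dilutions in the NCCLS broth microdilution method for aerobic nonfastidious organisms, with an 18-h incubation. The value is reported as the minimum inhibitory concentration (MIC).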

Pseudomonas aeruginosa [2] = assay: In vivo activity in murine against Pseudomonas aeruginosa 5712 infection after sc administration.; assay type: functional
In short: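 Mouse protection test in CD1 Swiss albino mice (18–20 g) infected intraperitoneally with 0.5 mL of diluted P. aeruginosa suspension. Mice received 1.0 mL subcutaneously at the neck base within 5 min of infection and a second treatment 3 h after infection. Doses ranged from 0.05 to 250 mg/kg, with six mice per group. ED50 was calculated by the Reed–Muench method.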

Enterobacter cloacae [3] = assay: In vitro antibacterial activity against Enterobacter cloacae 5699; assay type: functional; in short: as §1
Escherichia coli [4] = assay: In vitro antibacterial activity against Escherichia coli 257; assay type: functional; in short: as §1
Staphylococcus aureus [5] = assay: In vivo activity in murine against Staphylococcus aureus Smith (MS) infection after sc administration.; assay type: functional
In short: (§2)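 Mouse protection test in CD1 Swiss albino mice (18–20 g). Mice were infected intraperitoneally with 0.5 mL of a diluted bacterial suspension, then treated within 5 min with one 1.0 mL subcutaneous dose at the dorsal base of the neck. Doses ranged from 0.05 to 250 mg/kg, with six mice per group. ED50 was calculated by the Reed–Muench method.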

Staphylococcus aureus [6] = assay: In vitro antibacterial activity against Staphylococcus aureus Smith(MS); assay type: functional
In short: (§3)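 Staphylococci were tested by the standard agar dilution procedure using serial 2-fold dilutions of agent. The value is reported as the MIC.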

Klebsiella pneumoniae [7] = assay: In vitro antibacterial activity against Klebsiella pneumoniae A; assay type: functional; in short: as §1
Staphylococcus aureus [8] = assay: In vitro antibacterial activity against Staphylococcus aureus 95(MR); assay type: functional; in short: as §3
Streptococcus pneumoniae [9] = assay: In vitro antibacterial activity against Streptococcus pneumoniae 6301; assay type: functional
In short: (§4)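 Broth macrodilution with serial 2-fold dilutions in cation-supplemented Mueller-Hinton broth containing 10% goat serum. The value is reported as the MIC.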

Serratia marcescens [10] = assay: In vitro antibacterial activity against Serratia marcescens SM; assay type: functional; in short: as §1
Pseudomonas aeruginosa [11] = assay: In vitro antibacterial activity against Pseudomonas aeruginosa 5712; assay type: functional; in short: as §1
Klebsiella pneumoniae [12] = assay: In vivo activity in murine against Klebsiella pneumoniae A infection after sc administration.; assay type: functional; in short: as §2
Streptococcus pneumoniae [13] = assay: In vivo activity in murine against Streptococcus pneumoniae 6301 infection after sc administration.; assay type: functional; in short: as §2
Enterobacter cloacae [14] = assay: In vivo activity in murine against Enterobacter cloacae 5699 infection after sc administration.; assay type: functional; in short: as §2
Streptococcus pyogenes [15] = assay: In vivo activity in murine against Streptococcus pyogenes 4 infection after sc administration.; assay type: functional; in short: as §2
Streptococcus pyogenes [16] = assay: In vitro antibacterial activity against Streptococcus pyogenes 4; assay type: functional; in short: as §4
Staphylococcus aureus [17] = assay: In vivo activity in murine against Staphylococcus aureus 753(MR) infection after sc administration.; assay type: functional; in short: as §2
Citrobacter freundii [18] = assay: In vivo activity in murine against Citrobacter freundii BS#16 infection after sc administration.; assay type: functional
In short: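 CD1 Swiss albino mice (18–20 g) infected intraperitoneally with 0.5 mL diluted bacterial culture suspension. Single subcutaneous treatment within 5 min, 1.0 mL at dorsal base of neck, serial dilutions spanning 0.05–250 mg/kg. Six mice per treatment and control group. ED50 (50% protective dose) derived by Reed and Muench method.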

Citrobacter freundii [19] = assay: In vitro antibacterial activity against Citrobacter freundii BS 16; assay type: functional; in short: as §1
Serratia marcescens [20] = assay: In vivo activity in murine against Serratia marcescens SM infection after sc administration.; assay type: functional; in short: as §2
Escherichia coli [21] = assay: In vivo activity in murine against Escherichia coli 257 infection after sc administration.; assay type: functional; in short: as §2
[22] = biological target: T1, Peptidoglycan D,D-transpeptidase MrdA (Escherichia coli K-12) (UniProt P0AD65); assay: Concentration required for 90% inhibition against 66 kDa penicillin-binding protein 2 binding using [14C]-Pen G as the radioligand.
T1 sequence (whole entry): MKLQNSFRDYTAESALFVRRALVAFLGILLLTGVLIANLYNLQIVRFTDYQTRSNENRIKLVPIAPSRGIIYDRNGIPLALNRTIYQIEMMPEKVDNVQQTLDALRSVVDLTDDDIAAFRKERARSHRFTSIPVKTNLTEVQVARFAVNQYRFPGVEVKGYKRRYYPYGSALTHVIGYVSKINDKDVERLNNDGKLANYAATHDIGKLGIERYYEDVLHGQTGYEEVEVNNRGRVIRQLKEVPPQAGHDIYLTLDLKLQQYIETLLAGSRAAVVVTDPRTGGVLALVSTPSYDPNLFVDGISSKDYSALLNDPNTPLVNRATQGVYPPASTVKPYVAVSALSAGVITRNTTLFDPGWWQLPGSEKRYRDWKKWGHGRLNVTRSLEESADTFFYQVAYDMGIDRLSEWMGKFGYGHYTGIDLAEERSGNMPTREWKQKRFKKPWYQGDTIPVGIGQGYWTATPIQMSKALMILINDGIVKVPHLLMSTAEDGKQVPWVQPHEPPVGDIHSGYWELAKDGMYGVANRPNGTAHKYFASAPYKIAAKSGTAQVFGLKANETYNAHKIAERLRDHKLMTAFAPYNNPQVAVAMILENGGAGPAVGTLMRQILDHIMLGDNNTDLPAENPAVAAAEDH
In short: (§5)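 Solubilized membranes from sonicated E. coli DC-0 were used. PBP binding was measured as inhibition of [14C]penicillin G binding to each PBP.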

[23] = biological target: T2, Penicillin-binding protein 1A (Escherichia coli K-12) (UniProt P02918); assay: Concentration required for 90% inhibition against 90 kDa penicillin-binding protein 1a binding using [14C]-Pen G as the radioligand.; in short: as §5
T2 sequence (whole entry): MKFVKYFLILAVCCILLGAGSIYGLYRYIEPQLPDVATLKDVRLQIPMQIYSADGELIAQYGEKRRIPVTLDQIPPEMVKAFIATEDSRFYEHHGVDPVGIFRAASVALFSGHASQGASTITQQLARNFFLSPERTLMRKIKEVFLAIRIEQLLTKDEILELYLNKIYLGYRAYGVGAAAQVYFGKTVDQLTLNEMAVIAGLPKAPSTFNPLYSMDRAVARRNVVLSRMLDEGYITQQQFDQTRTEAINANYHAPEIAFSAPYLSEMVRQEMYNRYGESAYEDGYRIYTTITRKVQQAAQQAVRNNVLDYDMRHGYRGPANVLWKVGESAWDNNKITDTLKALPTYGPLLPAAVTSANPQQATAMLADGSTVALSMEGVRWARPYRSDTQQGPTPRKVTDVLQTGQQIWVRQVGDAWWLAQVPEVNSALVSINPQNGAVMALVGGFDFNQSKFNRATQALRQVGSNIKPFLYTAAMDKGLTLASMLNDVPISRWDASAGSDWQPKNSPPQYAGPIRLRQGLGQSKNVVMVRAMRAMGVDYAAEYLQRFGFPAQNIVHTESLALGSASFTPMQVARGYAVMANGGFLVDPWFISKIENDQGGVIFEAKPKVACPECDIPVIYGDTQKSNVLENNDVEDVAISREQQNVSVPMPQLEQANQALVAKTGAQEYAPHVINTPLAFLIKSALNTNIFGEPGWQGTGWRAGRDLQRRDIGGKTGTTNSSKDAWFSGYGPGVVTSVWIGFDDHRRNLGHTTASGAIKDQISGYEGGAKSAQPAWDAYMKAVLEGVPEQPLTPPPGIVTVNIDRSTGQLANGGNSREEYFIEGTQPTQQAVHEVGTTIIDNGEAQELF

Escherichia coli [24] = assay: Antibacterial activity against Escherichia coli DC-O; assay type: functional; in short: as §1
[25] = biological target: T3, Penicillin-binding protein 1B (Escherichia coli K-12) (UniProt P02919); assay: Concentration required for 90% inhibition against 90 kDa penicillin-binding protein 1b binding using [14C]-Pen G as the radioligand.; in short: as §5
T3 sequence (whole entry): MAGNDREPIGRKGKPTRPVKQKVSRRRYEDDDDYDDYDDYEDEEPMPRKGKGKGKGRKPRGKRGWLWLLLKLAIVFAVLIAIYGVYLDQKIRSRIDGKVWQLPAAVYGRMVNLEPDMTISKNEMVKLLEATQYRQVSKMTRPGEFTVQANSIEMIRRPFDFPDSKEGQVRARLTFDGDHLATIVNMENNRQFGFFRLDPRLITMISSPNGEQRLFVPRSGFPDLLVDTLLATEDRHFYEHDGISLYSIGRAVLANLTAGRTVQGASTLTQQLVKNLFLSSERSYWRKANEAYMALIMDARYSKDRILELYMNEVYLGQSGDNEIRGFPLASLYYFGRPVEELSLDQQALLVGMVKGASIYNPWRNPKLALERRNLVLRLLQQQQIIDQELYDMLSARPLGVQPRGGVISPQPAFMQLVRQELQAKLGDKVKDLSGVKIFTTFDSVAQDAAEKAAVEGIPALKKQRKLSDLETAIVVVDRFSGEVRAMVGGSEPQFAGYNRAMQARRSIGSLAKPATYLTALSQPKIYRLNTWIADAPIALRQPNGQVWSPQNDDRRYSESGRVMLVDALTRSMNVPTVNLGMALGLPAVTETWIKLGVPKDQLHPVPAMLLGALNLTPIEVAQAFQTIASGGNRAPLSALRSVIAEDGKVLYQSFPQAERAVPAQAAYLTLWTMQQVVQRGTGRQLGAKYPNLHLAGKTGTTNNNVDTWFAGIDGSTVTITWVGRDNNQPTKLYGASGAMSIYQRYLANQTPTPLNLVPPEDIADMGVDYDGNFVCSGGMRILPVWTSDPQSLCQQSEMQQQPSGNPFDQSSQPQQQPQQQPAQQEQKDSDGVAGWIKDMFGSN

Escherichia coli [26] = assay: Concentration required for 90% inhibition against 60 kDa penicillin-binding protein 3 binding using [14C]-Pen G as the radioligand.; in short: as §5
[27] = Escherichia coli, sc, read-out: ED50
[28] = Pseudomonas aeruginosa, sc, read-out: ED50

| Compound | MIC (Enterobacter cloacae [1]) [µg/mL] | MIC (Enterobacter cloacae [3]) [µg/mL] | MIC (Escherichia coli [4]) [µg/mL] | ED50 (Staphylococcus aureus [5]) [mg/kg] | MIC (Staphylococcus aureus [6]) [µg/mL] | MIC (Klebsiella pneumoniae [7]) [µg/mL] | MIC (Staphylococcus aureus [8]) [µg/mL] | MIC (Streptococcus pneumoniae [9]) [µg/mL] | MIC (Serratia marcescens [10]) [µg/mL] | MIC (Pseudomonas aeruginosa [11]) [µg/mL] | ED50 (Klebsiella pneumoniae [12]) [mg/kg] | ED50 (Streptococcus pneumoniae [13]) [mg/kg] | ED50 (Enterobacter cloacae [14]) [mg/kg] | ED50 (Streptococcus pyogenes [15]) [mg/kg] | MIC (Streptococcus pyogenes [16]) [µg/mL] | ED50 (Staphylococcus aureus [17]) [mg/kg] | ED50 (Citrobacter freundii [18]) [mg/kg] | MIC (Citrobacter freundii [19]) [µg/mL] | ED50 (Serratia marcescens [20]) [mg/kg] | ED50 (Escherichia coli [21]; [27]) [mg/kg] | further results |
| --- | --- | --- | --- | --- | --- | --- | --- | --- | --- | --- | --- | --- | --- | --- | --- | --- | --- | --- | --- | --- | --- |
| CN1CCN(c2c(F)cc3c(=O)c(C(=O)O)cn(CCF)c3c2F)CC1 [FLEROXACIN] | 0.031 (≈ 0.0839 µM) | 0.063 (≈ 0.171 µM) | 0.031 (≈ 0.0839 µM) | 0.65 | 0.25 (≈ 0.677 µM) | 0.031 (≈ 0.0839 µM) | 0.25 (≈ 0.677 µM) | 8 (≈ 21.7 µM) | 0.25 (≈ 0.677 µM) | 4 (≈ 10.8 µM) | 0.3 | > 250 | < 2 | > 250 | 4 (≈ 10.8 µM) | 2.8 | 2 | 0.25 (≈ 0.677 µM) | < 2 | 0.25 | ED50 (Pseudomonas aeruginosa [2]): 14 mg/kg and 31 mg/kg; ED50 (Escherichia coli [21]): 0.26 mg/kg |
| CO/N=C(\C(=O)N[C@@H]1C(=O)N2C(C(=O)[O-])=C(C[N+]3(C)CCN(c4c(F)cc5c(=O)c(C(=O)O)cn(CCF)c5c4F)CC3)CS[C@H]12)c1csc(N)n1 | 0.5 (≈ 0.654 µM) | 0.5 (≈ 0.654 µM) | 0.125 (≈ 0.163 µM) |  | 4 (≈ 5.23 µM) | 0.5 (≈ 0.654 µM) | 4 (≈ 5.23 µM) | 0.063 (≈ 0.0824 µM) | 1 (≈ 1.31 µM) | 32 (≈ 41.8 µM) |  | 12 |  | < 5 | 0.125 (≈ 0.163 µM) |  |  | 2 (≈ 2.62 µM) | 10 | < 0.5 | Concentration [22]: 100 µg/mL; ED50 (Pseudomonas aeruginosa [2]; [28]): > 250 mg/kg; Concentration [23]: > 100 µg/mL; MIC (Escherichia coli [24]): 0.2 µg/mL (≈ 0.262 µM); Concentration [25]: > 100 µg/mL; Concentration (Escherichia coli [26]): 0.1 µg/mL |
| CC(C)(O/N=C(\C(=O)N[C@@H]1C(=O)N2C(C(=O)[O-])=C(C[n+]3ccccc3)CS[C@H]12)c1csc(N)n1)C(=O)O [CEFTAZIDIME] |  |  |  | < 2 |  |  |  |  |  |  | < 2 | 3 | 25 | 12 |  | 62 | 22 |  | 67 | < 0.5 | ED50 (Pseudomonas aeruginosa [2]; [28]): 217 mg/kg |
